# Results as given in the EternaBench riboswitch data.
# Tests used:
# [1] = test system: MS2 coat protein; assay: apparent Kd, MS2 coat protein; higher = weaker binding; RNA-MaP array; tryptophan 2.4 mM where present
# Method in brief: (§1)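 The apparent Kd is reported as the median of filtered per-cluster binding-curve fits. To get these curves, designs transcribed by stalled E. coli RNA polymerase on Illumina sequencing-chip clusters were titrated with SNAP-549-labelled MS2 coat protein from 0.7 or 1.5 nM, doubling to 3 µM. Titrations were run without and then with constant ligand in 100 mM Tris-HCl pH 7.5, 80 mM KCl, 4 mM MgCl2, BSA, DTT, yeast tRNA and Tween-20, and green signal was normalised to red-channel RNA signal and control-cluster median Fmax.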
# [2] = test system: MS2 coat protein; assay: apparent Kd, MS2 coat protein; higher = weaker binding; RNA-MaP array; theophylline 2 mM where present
# Method in brief: as §1
# [3] = designed as: ON switch for tryptophan, no ligand
# [4] = ligand present: tryptophan, designed as: ON switch for tryptophan
# [5] = designed as: OFF switch for tryptophan, no ligand
# [6] = ligand present: tryptophan, designed as: OFF switch for tryptophan
# [7] = designed as: OFF switch for theophylline, no ligand
# [8] = ligand present: theophylline, designed as: OFF switch for theophylline
# [9] = designed as: ON switch for theophylline, no ligand
# [10] = ligand present: theophylline, designed as: ON switch for theophylline
sequence,measurement,setting,value
CACGAUUUGUCGGCCGCCACUAAGGUAACUCUUCUCACAUGAGGAUCACCCAUGUGCCCGAAGCUUAGGACCGGGAUAAUGGGUG,apparent Kd,[1]; [3],118 nM
same,apparent Kd,[1]; [4],40.8 nM
CGACUGUAAAGUCGACCGGUCAUCAAUAAUCGAGGACCGGUACGGCCGCCACUCGAUGUGAUUUCACAUGAGGAUCACCCAUGUA,apparent Kd,[1]; [3],23.9 nM
same,apparent Kd,[1]; [4],22.2 nM
CGAGUAGGUUCAAUCGAAUAACGGUUUUCGCGAGGACCGGUACGGCCGCCACUCGUGUGAUAUCACACAUGAGGAUCACCCAUGU,apparent Kd,[1]; [3],45 nM
same,apparent Kd,[1]; [4],33.8 nM
CGAGUGAGUUCAAUCGAAUAACGGUUUUCGCGAGGACCGGUACGGCCGCCACUCGUGUGAUAUCACACAUGAGGAUCACCCAUGU,apparent Kd,[1]; [3],37.9 nM
same,apparent Kd,[1]; [4],31.6 nM
CGAGUGCUGUCGGCCGCCACUGCACAUGAGGAUCACCCAUGUAAAAGCUGGCUGUGACUGGUGUUCAGGACCGGGACAGGGUCUU,apparent Kd,[1]; [5],10.7 nM
same,apparent Kd,[1]; [6],25.4 nM
CUAAAUAUAACGGCCGCCACUUACUCAUGAGGUAACAACAUGAGGAUCACCCAUGUUUGAGGAUCAAGGACCGGGUUAUAUUUAG,apparent Kd,[1]; [3],25.6 nM
same,apparent Kd,[1]; [4],19 nM
CUACAUUUGUAGAAACCGGUCAACAUUAUUCGAGGACCGGUACGGCCGCCACUCGUAUAAUUUAAUACAUGAGGAUCACCCAUGU,apparent Kd,[1]; [3],14.6 nM
same,apparent Kd,[1]; [4],15.9 nM
CUACAUUUGUAGAAACCGGUCAACAUUAUUCGAGGACCGGUACGGCCGCCACUCGUAUCAUUUGAUACAUGAGGAUCACCCAUGU,apparent Kd,[1]; [3],19.2 nM
same,apparent Kd,[1]; [4],22.6 nM
GAAUAAGAAUCGGCCGCCACUCACAUGAGGAUCACCCAUGUACAUGAGGAACAUGAAAAUCACCCGAGGACCGGGAUAUAUGUUC,apparent Kd,[1]; [5],70 nM
same,apparent Kd,[1]; [6],66.9 nM
GACUAUAUGAUAUGUCAGAAAUCCUCGAAACGAGGACCGGUACGGCCGCCACUCGAGUGAUAAACAUGAGGAUCACCCAUGUAAA,apparent Kd,[1]; [5],22.5 nM
same,apparent Kd,[1]; [6],51.9 nM
GAGUAGAGGACGGCCGCCACUAAACAUGAGGAUCACCCAUGUCGUGAUCCGUUACCUAGGGUAGAUAGGACCGGGUCAUGUAGUC,apparent Kd,[1]; [5],59.3 nM
same,apparent Kd,[1]; [6],45.9 nM
GUAUGGAAACAUACUAGGGUAUCAUGAGAUACCAGUACAGAAAUGUACCCUUGGCAGCUCUAGCAUACAUGAGGAUCACCCAUGU,apparent Kd,[2]; [7],14 nM
same,apparent Kd,[2]; [8],22.9 nM
UAAAAUAAUAAUGAUACCAGCCCUCCCUCCCGGGACAUGAGGAUCACCCAUGUCUCUCCCGGCCCUUGGCAGCAUAAAUAAUAAU,apparent Kd,[2]; [9],11.1 nM
same,apparent Kd,[2]; [10],14.2 nM
UAAAUAUUACUGGGUAAGGUAUAAAUAGAUACCAGCCAGAUAACUGGCCCUUGGCAGCUAAACAUGAGGAUCACCCAUGUAUAAU,apparent Kd,[2]; [9],37 nM
same,apparent Kd,[2]; [10],116 nM
UAUAUAGUGAUGGAUACCAGCAGAGAAAACGUUUAUCCUAACAUGAGGAUCACCCAUGUAUGCCCUUGGCAGCUGUUGUUAUAUA,apparent Kd,[2]; [7],20.1 nM
same,apparent Kd,[2]; [8],28 nM
UAUAUAUAGAUGGAUACCAGCAGAGAAAACGUUUAUCCUAACAUGAGGAUCACCCAUGUAUGCCCUUGGCAGCUGUUUAUAUAUA,apparent Kd,[2]; [7],24.4 nM
same,apparent Kd,[2]; [8],31.6 nM
UAUUUGGUGCGCGAGUGUUGGAUAAUUGAUACCAGUGAAGAAGAGCGCCCUUGGCAGCGAAUCCUAACAUGAGGAUCACCCAUGU,apparent Kd,[2]; [9],39.2 nM
same,apparent Kd,[2]; [10],48.7 nM
UCGCACAUGAGGAUCACCCAUGUACUAGAUACCAGUGACGCGGUGCACCCUUGGCAGCUGGUGCUGAGUGAUGGUUCCCUCGGCA,apparent Kd,[2]; [7],119 nM
same,apparent Kd,[2]; [8],143 nM
UCUCGGUCUUUCUUUCUCCGAGAAUAUGAUACCAGUUAGUUUUAUGGCCCUUGGCAGCAUAGAACAUGAGGAUCACCCAUGUGUU,apparent Kd,[2]; [9],94.2 nM
same,apparent Kd,[2]; [10],108 nM
UCUGGGUGCGCAAGGACCUGGAGUUGCGAUACCAGCACGGUAACGUGCCCUUGGCAGCGCACAUGAGGAUCACCCAUGUGGUGUU,apparent Kd,[2]; [7],310 nM
same,apparent Kd,[2]; [8],388 nM
UCUUUCUUUGUAGAUACCAGCGUGUUAUCUUUCUUUUGACAUGAGGAUCACCCAUGUAUAUGCCCUUGGCAGCUACAUAUUCUUU,apparent Kd,[2]; [9],18.5 nM
same,apparent Kd,[2]; [10],14.2 nM
UGACAUUGCUCAGAUACCAGACAUGAGGAUCACCCAUGUACCAAGAAAACGUACAUAAAUGUCCCUUGGCAGCUGAGCAAUGUCU,apparent Kd,[2]; [7],524 nM
same,apparent Kd,[2]; [8],713 nM
UGUUUGGUGCGCGAGUGUUGGAUAAAUGAUACCAGUGUAGAUGUACGCCCUUGGCAGCGUAUCCGAACAUGAGGAUCACCCAUGU,apparent Kd,[2]; [9],37.7 nM
same,apparent Kd,[2]; [10],67.2 nM
UGUUUGGUGCGCGAGUGUUGGAUAAUUGAUACCAGUGUAGAUGUACGCCCUUGGCAGCGAAUCCGAACAUGAGGAUCACCCAUGU,apparent Kd,[2]; [9],32.5 nM
same,apparent Kd,[2]; [10],87.2 nM
UUAAAUGUGACGGAUACCAGCGUGUUGUAGAACAUGAGGAUCACCCAUGUAGUGAUCGAGCGCCCUUGGCAGCUGGUAUGUUUGA,apparent Kd,[2]; [9],180 nM
same,apparent Kd,[2]; [10],532 nM
UUAGAUAUGACAGAUACCAGCGUGUUGUAGAACAUGAGGAUCACCCAUGUAGUGAUCGAGCGCCCUUGGCAGCUGGUGUGUUUGG,apparent Kd,[2]; [9],149 nM
same,apparent Kd,[2]; [10],440 nM
